Experimental data published in the EternaBench riboswitch data.

Tested on: MS2 coat protein
Assay: apparent Kd, MS2 coat protein; higher = weaker binding; RNA-MaP array; FMN 200 µM where present
Outline: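 Stalled E. coli RNA polymerase transcribed each design on Illumina sequencing-chip clusters. The clusters were titrated with SNAP-549-labelled MS2 coat protein, starting at 0.7 or 1.5 nM and doubling up to 3 µM, first without ligand and then with constant ligand, in 100 mM Tris-HCl pH 7.5, 80 mM KCl, 4 mM MgCl2, BSA, DTT, yeast tRNA and Tween-20. Green signal was normalised to red-channel RNA signal and to the control-cluster median Fmax. The apparent Kd is the median of filtered binding-curve fits made for each cluster.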

[1] = designed as: ON switch for flavin mononucleotide, no ligand
[2] = ligand present: flavin mononucleotide, designed as: ON switch for flavin mononucleotide
[3] = designed as: OFF switch for flavin mononucleotide, no ligand
[4] = ligand present: flavin mononucleotide, designed as: OFF switch for flavin mononucleotide

| Sequence | apparent Kd [1] [µM] | apparent Kd [2] [µM] | apparent Kd [3] [µM] | apparent Kd [4] [µM] |
| --- | --- | --- | --- | --- |
| AGUUAAUAUCGAGGAUAUCCUCAUAGACAUGAGGAUCACCCAUGUUAACAUGGAGAAGGCGAUAUUAACAGCAUGUUACAUGCA | 0.231 | 0.0268 | – | – |
| AGUUAAUAUCGAGGAUAUCCUCUACCACAUGAGGAUCACCCAUGUAUGCAUGGAGAAGGCGAUAUUAACAGCAUGUUACAUGCA | 0.157 | 0.00862 | – | – |
| AGUUAAUAUCGAGGAUAUGUCUAGACACAUGAGGAUCACCCAUGUAUGUGUAUAGAAGGCGAUAUUAACAGCAUGUUACAUGCC | 0.0372 | 0.0156 | – | – |
| AGUUGAAAUACAGGAUAUAUAUUAUUUUUAUUUAUAGAAGGGUAAUCACAUGAGGAUCACCCAUGUAUAUACGAGGAAGAAGAG | 0.292 | 0.263 | – | – |
| AGUUGGCGAGGAUAUACAUGAGGAUCACCCAUGUGAAGAAGAAUAGUGAGGAAGAAAAGUAGAAGGCGCUGACA | – | – | 0.047 | 0.26 |
| AGUUGUUCAGGAUAUGAUGAAUAUUACAUGAGGAUCACCCAUGUAGAUCCUGAAUAUGAAUCAGAAGGGAAUAUUU | – | – | 0.0153 | 0.0325 |
| AGUUUUGUACAUGAGGAUCACCCAUGUUAAUAUGUGGUAGUCAGAAGGCAUUGAUAGAGUUUUAAUGAGGAUAUGAAUAUUCUG | 0.0318 | 0.0323 | – | – |
| AUAAAACAUGAGGAUCACCCAUGUCAACAAAGUCGAGGAUAUGGGUAAAUAAAAUAAGAACCAGAAGGCGAAUAAU | 0.597 | 0.132 | – | – |
| AUAAAACAUGAGGAUCACCCAUGUCAGGAUAUACGAUAUUAAAUUUAAUAUAUUUAUAGUAGAAGGGACAAAUA | – | – | 0.0504 | 0.055 |
| AUAAAACAUGAGGAUCACCCAUGUCAGUUAUCAUGAGGAUAUCCGCCGACCCGGGCGUAAGGAGAAGGCAUAUAAU | 0.0393 | 0.0201 | – | – |
| AUAAAGUGAGGAUAUACAUGAGGAUCACCCAUGUGAAAGUCUAAAAAAAUGACAAAAAGUAGAAGGCACAAAUA | – | – | 0.0238 | 0.0243 |
| AUAAAUAAGCAAGGAUAUUGUUUAAAUAAAUAACAAGAAGGUGCAGUUAAUUUCUCAAAACAUGAGGAUCACCCAUGUAUUUAA | 0.0424 | 0.0218 | – | – |
| AUAAUACAUGAGGAUCACCCAUGUAAUUUAACUUGUAAGAUCAAGGAUAUCAGCUCGUUUAGAGCUGAGAAGGUGAUCACAUGU | 0.187 | 0.292 | – | – |
| AUAAUGCGAGGAUAUACAUGAGGAUCACCCAUGUAAUUCAAUCGGAGAGCCACAUUACGUAGAAGGUGCAUUAA | – | – | 0.017 | 0.023 |
| AUAAUGCGUGCUACGCAAAAUAACGCAGAAGGCCAACAUGAGGAUCACCCAUGUAAAAGAAAGAUGGAGGAUAUGCGGUUUGGC | 0.051 | 0.00674 | – | – |
| AUAAUUUUAUAUAUCUUUUUUAUCAGAAGGCAUAACAUGAGGAUCACCCAUGUAUAUUAUAGUUAUGAGGAUAUGAUUUAGUUA | – | – | 0.0102 | 0.0114 |
| AUACAAUUUCGAGGAUAUCGGUGAUAAAUAAUACGAGAAGGCGAUGAAAGAUAUAAUCCUAUUUACAUGAGGAUCACCCAUGUU | 0.0348 | 0.0311 | – | – |
| AUACACUUUCGAGGAUAUCGGUGAUAAAUUUUACGAGAAGGCGAUAAAAGAUAUAAUCUUAUAUACAUGAGGAUCACCCAUGUU | 0.0273 | 0.0251 | – | – |
| AUACAUGAGGAUCACCCAUGUAAUUAAUUAAUUAAUAAGAUCUAGGAUAUCAGCUCGAUUAGAGCUGAGAAGGAGAUCACAUGU | 0.0242 | 0.0146 | – | – |
| AUACAUGAGGAUCACCCAUGUUACAUGGUCUUGAUAUUACGUAGAAGGAUGAUAUUAUUAUUAGCAUAGGAUAUACAAUUUGUA | – | – | 0.0575 | 0.044 |
| AUACCACGAGGAUAUCGUCUAUUUUACAUGAGGAUCACCCAUGUUAUCUUUGUAAUGUUUCGAGAAGGCGUGUUUU | – | – | 0.0342 | 0.0239 |
| AUACCACGAGGAUAUCGUCUAUUUUACAUGAGGAUCACCCAUGUUAUCUUUGUUUUGUUUCGAGAAGGCGUGUUUU | – | – | 0.0251 | 0.0171 |
| AUACGGGCCCAGAAGGUGCCAGCGAGAGCUGCACAUGAGGAUCACCCAUGUUGUCGGUGACGACGCAAGGAUAUGGGCCCGUAU | 0.0234 | 0.00663 | – | – |
| AUACGUGAGAAGGAUAUCACUCGCCAAAGGCGUUGAGAAGGUUUCACAUGAGGAUCACCCAUGUGCUCUUCUAG | – | – | 0.0277 | 0.0615 |
| AUACGUGAGAAGGAUAUCACUCGCCAGAGGCGAUGAGAAGGUUUCACAUGAGGAUCACCCAUGUGCUCUUCUAG | – | – | 0.032 | 0.0751 |
| AUAGAGAUAGCGAUAUGAUCGAGAGAUCAUGUCGCUAAGAUUAGAAGGACAUGAGGAUCACCCAUGUAGGAUAUGGGAGUAGAA | 0.127 | 0.0498 | – | – |
| AUAGCAACAUGAGGAUCACCCAUGUAGGAUAUCGCUAUUGUAAUCAUGAAACAUGAUUACAAUAGCGAGAAGGACAUAUGCUAC | – | – | 0.00933 | 0.011 |
| AUAGGGCUACACUGAAAGACACAUGAGGAUCACCCAUGUGAGAGAAGGGCUUCUGGAGGGCUGAGGUAGGAUAUUUCACCUGGG | – | – | 0.0186 | 0.0226 |

| Sequence | apparent Kd [1] [µM] | apparent Kd [2] [µM] | apparent Kd [3] [µM] | apparent Kd [4] [µM] |
| --- | --- | --- | --- | --- |
| AUAUAGUCAGGAUAUCGAAAUAUAUAUUAAUAUAUAUAAUACGAGAAGGGACAUGAGGAUCACCCAUGUAGUAA | – | – | 0.0257 | 0.0311 |
| AUAUAGUCAGGAUAUCGAAGUGAGUGUUGGUUUGUAAGGUACGAGAAGGGACAUGAGGAUCACCCAUGUAGGAA | – | – | 0.0403 | 0.0388 |
| AUAUAUAGUGUGAGGAUAUGCUGGUCCUUGGAUCAGCAGAAGGCACAUGAGGAUCACCCAUGUAGUUUAUUUUA | – | – | 0.0317 | 0.0767 |
| AUAUAUAUAAGGUAGGAUAUACUAAAGUAAACAUGAGGAUCACCCAUGUAAAGAAAGAAACUCAUGUAGAAGGACCAUAUAUAUAU | 0.171 | 0.0365 | – | – |
| AUAUCCUAGAUAGGAUAUACUGAGGUUGAAUGGGUAGAAGGAUCGAUAGGGAAGACUACAUGAGGAUCACCCAUGUUGUGUAUU | 0.0994 | 0.0902 | – | – |
| AUAUCGUUAUCAGGAUAUGGACAGGCCUGUCCGUAUUGAGACAGUAACAUGAGGAUCACCCAUGUCCAGAAGGGAUCGAUGUAU | – | – | 0.0542 | 0.0486 |
| AUAUCUAUAUCAGGAUAUGGACAGGCCUGUCCGUAUUGAGACAGUAACAUGAGGAUCACCCAUGUCCAGAAGGGAUCGAUGUAU | – | – | 0.048 | 0.0402 |
| AUAUCUUGUCGAGGAUAUGUAGUAUUGAUCUGAAAACAUGAGGAUCACCCAUGUAUACGGUGGGUACAGAAGGUGGAUGUAGAA | – | – | 0.416 | 0.427 |
| AUAUGAUAGAUAGGAUAUACUAUGGUUUAAGAAGUAGAAGGAUCAAUUGGGAAAUGUACAUGAGGAUCACCCAUGUUAUAGGUU | 0.0352 | 0.0335 | – | – |
| AUAUUGAUAGUAAGGAUAUGCGUGUGUGUAGUUAUGCAGAAGGUACAUGAGGAUCACCCAUGUAUUAAUGUGUG | – | – | 0.0181 | 0.0216 |
| AUAUUUAUUUAGAAGGACAUGAGGAUCACCCAUGUCGCUGGGCGCGGGAAACCGUGCCCGGCCAUGUAGGAUAUAGGUAGAUAU | – | – | 0.0142 | 0.0122 |
| AUAUUUGUGUAGAAGGUACGUGAUUAGUUAUAGUAAGGAUAUACUGACAUGAGGAUCACCCAUGUAUAAAUGGUUAAAUGUUCU | 0.0279 | 0.02 | – | – |
| AUCAAUCACAUAGGAUAUAGAAUAUUAUAUUUUUACAUGAGGAUCACCCAUGUUUUAUUGGGAUUCUAGAAGGAUGAGUUAUUA | 0.13 | 0.118 | – | – |
| AUCAGCUCGUAAGGAUAUACGUCACUGCGUCAGCAGUGUGGUAAGAUCACAUGAGGAUCACCCAUGUAGAAGGGACGAGCUGAU | – | – | 0.0156 | 0.142 |
| AUCAGCUCGUCAGGAUAUACGUCACGGCGUCAGCAGUGUGGUAAGAUCACAUGAGGAUCACCCAUGUAGAAGGGACGAGCUGAU | – | – | 0.0195 | 0.226 |
| AUCAGCUCGUCAGGAUAUACGUCACUGCGACAGCAGUGUGGUAAGAUCACAUGAGGAUCACCCAUGUAGAAGGGACGAGCUGAU | – | – | 0.0142 | 0.297 |
| AUCAGCUCGUCAGGAUAUACGUCACUGCGUCAGCAAUGUGGUAAGAUCACAUGAGGAUCACCCAUGUAGAAGGGACGAGCUGAU | – | – | 0.0299 | 0.289 |
| AUCAGCUCGUCAGGAUAUACGUCACUGCGUCAGCACUGUGGUAAGAUCACAUGAGGAUCACCCAUGUAGAAGGGACGAGCUGAU | – | – | 0.0177 | 0.172 |
| AUCAGCUCGUCAGGAUAUACGUCACUGCGUCAGCAGAGUGGUAAGAUCACAUGAGGAUCACCCAUGUAGAAGGGACGAGCUGAU | – | – | 0.0395 | 0.421 |
| AUCAGCUCGUCAGGAUAUACGUCACUGCGUCAGCAGUGUGGUAAGAUCACAUGAGGAUCACCCAUGUAGAAGGGACGAGCCGAU | – | – | 0.0132 | 0.305 |
| AUCAGCUCGUCAGGAUAUACGUCACUGCGUCAGCAGUGUGGUAAGAUCACAUGAGGAUCACCCAUGUAGAAGGGACGCGCUGAU | – | – | 0.0133 | 0.226 |
| AUCAGCUCGUCAGGAUAUACGUCACUGCUUCGGCAGUGUGGUAAGAUCACAUGAGGAUCACCCAUGUAGAAGGGACGAGCUGAA | – | – | 0.0133 | 0.259 |
| AUCAGCUCGUCAGGAUAUACGUCACUGCUUCGGCAGUGUGGUAAGAUCACAUGAGGAUCACCCAUGUAGAAGGGACGAGCUGAC | – | – | 0.0136 | 0.237 |
| AUCAGCUCGUCAGGAUAUGCAUCACUGCUUCGGCAGUGUGGUAAGAUCACAUGAGGAUCACCCAUGUAGAAGGGACGAGCUGAU | – | – | 0.00983 | 0.0694 |
| AUCAGCUCGUGAGGAUAUACAUGAUAGAUCGAUUAAUUAAUUAAUUUAACAUGAGGAUCACCCAUGUAGAAGGCACGAGCUGAU | – | – | 0.0561 | 0.0617 |
| AUCAGCUCGUGAGGAUAUACGUCACUGCGUCAGCAGUGUGGUAAGAUCACAUGAGGAUCACCCAUGUAGAAGGGACGAGCUGAU | – | – | 0.0156 | 0.0459 |
| AUCAUCUUGUCAGGAUAUGCGUGUCAACGAAAGUAGACAAUCUUGAUAACAUGAGGAUCACCCAUGUAGAAGGGACGAGAUGAU | – | – | 0.021 | 0.0219 |
